From ChEMBL document CHEMBL4342493, “Design and Optimization of 3'-(Imidazo[1,2-a]pyrazin-3-yl)-[1,1'-biphenyl]-3-carboxamides as Selective DDR1 Inhibitors” (ACS Med Chem Lett, 2020)

What was measured:
Homo sapiens [1] = species on record: Homo sapiens; assay: Selectivity index, ratio of IC50 for human recombinant full length His-tagged Bcr-Abl expressed in baculovirus expression system using tyrosine-2 peptide as substrate after 1 hr in presence of […] ATP by FRET based Z'-LYTE assay to IC50 for recombinant human GST-tagged DDR1 catalytic domain (440 to 876 residues) expressed in baculovirus expression system using Fluorescein-poly GAT as substrate incubated for 1 hr in presence of ATP by LanthaScreen Eu kinase assay
How it was run: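 Ratio of Bcr-Abl IC50 to DDR1 IC50. Bcr-Abl was measured by FRET-based Z′-Lyte assay and DDR1 by LanthaScreen Eu kinase assay. Each IC50 is the mean of three independent experiments, with variation <20%.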

[2] = target: Calcium/calmodulin-dependent protein kinase type 1D (Homo sapiens, UniProt Q8IU85); assay: Inhibition of wild-type human partial length CAMK1D (M1 to K299 residues) expressed in bacterial expression system assessed as residual enzyme activity at 200 nM after 1 hr by Kinomescan method relative to control
Chain of Calcium/calmodulin-dependent protein kinase type 1D (Q8IU85 whole entry, looked up, the tested form may be a part): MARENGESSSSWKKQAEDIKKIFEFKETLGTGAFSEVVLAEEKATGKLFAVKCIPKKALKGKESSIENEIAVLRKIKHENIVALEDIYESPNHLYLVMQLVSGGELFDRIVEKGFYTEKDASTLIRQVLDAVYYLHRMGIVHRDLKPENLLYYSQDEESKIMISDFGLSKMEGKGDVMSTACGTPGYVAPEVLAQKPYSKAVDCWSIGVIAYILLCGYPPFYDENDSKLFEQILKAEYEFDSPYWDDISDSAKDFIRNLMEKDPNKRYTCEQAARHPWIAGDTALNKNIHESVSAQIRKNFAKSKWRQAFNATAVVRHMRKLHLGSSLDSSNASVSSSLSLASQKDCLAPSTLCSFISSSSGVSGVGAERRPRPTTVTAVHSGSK

NCI-H1299 = assay: Antimigratory activity against human H1299 cells assessed as reduction in wound closure at 2.5 uM after 24 hrs by bright field microscopic based wound healing assay relative to control; format: functional; details: NCI-H1299, 24 h
How it was run: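 Wound healing (scratch) migration assay in H1299 cells at 1.25, 2.5 and 5.0 μM; wound closure compared with blank control groups.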

[3] = target: T1, Epithelial discoidin domain-containing receptor 1 (Homo sapiens, UniProt Q08345); assay: Binding affinity to wild type human partial length DDR1 (R565 to V876 residues) expressed in bacterial expression system after 1 hr by Kinomescan method
T1 sequence (Q08345 whole entry, the tested form may be a part): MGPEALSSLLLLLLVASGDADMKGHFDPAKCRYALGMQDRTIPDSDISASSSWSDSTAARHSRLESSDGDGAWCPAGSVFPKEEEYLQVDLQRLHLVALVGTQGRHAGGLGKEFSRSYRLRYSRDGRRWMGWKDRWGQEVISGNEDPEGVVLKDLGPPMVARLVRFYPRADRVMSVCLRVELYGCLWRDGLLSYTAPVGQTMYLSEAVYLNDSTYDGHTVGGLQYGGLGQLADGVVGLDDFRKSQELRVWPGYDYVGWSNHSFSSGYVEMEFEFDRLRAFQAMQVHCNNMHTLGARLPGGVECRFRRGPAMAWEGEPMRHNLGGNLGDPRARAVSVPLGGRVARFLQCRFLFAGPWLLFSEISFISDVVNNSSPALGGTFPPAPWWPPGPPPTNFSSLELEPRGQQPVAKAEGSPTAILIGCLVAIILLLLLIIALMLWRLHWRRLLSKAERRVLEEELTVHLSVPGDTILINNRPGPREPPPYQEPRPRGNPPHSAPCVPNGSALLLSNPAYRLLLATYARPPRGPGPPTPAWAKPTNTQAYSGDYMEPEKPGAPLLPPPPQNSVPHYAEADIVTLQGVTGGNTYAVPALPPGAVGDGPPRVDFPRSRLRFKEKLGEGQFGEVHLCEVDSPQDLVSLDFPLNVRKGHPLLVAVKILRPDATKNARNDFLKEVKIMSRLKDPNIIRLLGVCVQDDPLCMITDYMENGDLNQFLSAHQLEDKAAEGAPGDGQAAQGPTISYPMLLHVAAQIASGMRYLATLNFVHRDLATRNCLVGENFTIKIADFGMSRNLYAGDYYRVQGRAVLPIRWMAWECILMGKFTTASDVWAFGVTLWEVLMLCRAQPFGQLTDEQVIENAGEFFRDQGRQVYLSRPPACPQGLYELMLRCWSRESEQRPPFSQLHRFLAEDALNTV
How it was run: (§1)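 KINOMEscan binding; Kd determined for DDR1 and the off-target kinases DDR2, CAMK1D, CLK4 and TTK.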

[4] = target: T1, Epithelial discoidin domain-containing receptor 1; assay: Inhibition of human wild type partial length DDR1 (R565 to V876 residues) expressed in bacterial expression system assessed as residual enzyme activity at 200 nM after 1 hr by Kinomescan method relative to control
[5] = target: T2, Discoidin domain-containing receptor 2 (Homo sapiens, UniProt Q16832); assay: Inhibition of recombinant human GST-tagged DDR2 cytoplasmic domain (427 to 855 residues) expressed in baculovirus expression system using Fluorescein-poly GAT as substrate incubated for 1 hr in presence of ATP by LanthaScreen Eu kinase assay
T2 sequence (Q16832 whole entry): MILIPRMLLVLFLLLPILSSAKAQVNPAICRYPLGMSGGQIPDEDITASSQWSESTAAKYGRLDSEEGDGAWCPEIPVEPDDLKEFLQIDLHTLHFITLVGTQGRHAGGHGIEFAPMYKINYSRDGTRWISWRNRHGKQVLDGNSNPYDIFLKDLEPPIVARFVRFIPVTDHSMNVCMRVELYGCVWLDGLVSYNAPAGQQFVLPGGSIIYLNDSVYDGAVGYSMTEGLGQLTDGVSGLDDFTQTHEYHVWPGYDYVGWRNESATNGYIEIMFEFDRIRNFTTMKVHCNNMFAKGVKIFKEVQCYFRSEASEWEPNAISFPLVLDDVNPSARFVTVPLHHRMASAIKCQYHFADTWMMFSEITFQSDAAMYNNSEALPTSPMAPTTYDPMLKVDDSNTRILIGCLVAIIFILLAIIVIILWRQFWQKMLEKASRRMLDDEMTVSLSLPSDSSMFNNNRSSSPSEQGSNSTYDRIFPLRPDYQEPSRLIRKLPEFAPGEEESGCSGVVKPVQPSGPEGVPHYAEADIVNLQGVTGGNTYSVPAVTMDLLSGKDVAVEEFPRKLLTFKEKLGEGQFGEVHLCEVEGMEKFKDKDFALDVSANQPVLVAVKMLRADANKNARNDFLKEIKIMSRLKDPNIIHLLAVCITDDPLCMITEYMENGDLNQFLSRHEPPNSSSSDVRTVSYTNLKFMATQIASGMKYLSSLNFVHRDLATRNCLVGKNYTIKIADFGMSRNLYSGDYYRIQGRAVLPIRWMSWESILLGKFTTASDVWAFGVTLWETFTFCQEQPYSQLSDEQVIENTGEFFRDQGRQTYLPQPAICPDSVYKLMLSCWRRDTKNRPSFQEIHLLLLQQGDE
How it was run: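 LanthaScreen Eu kinase assay for DDR2; IC50 values are means of three independent experiments, variations <20%.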

[6] = target: T3, Discoidin domain-containing receptor 2 (Homo sapiens) (UniProt Q16832); assay: Inhibition of wild type human partial length DDR2 (V555 to E855 residues) expressed in mammalian expression system assessed as residual enzyme activity at 200 nM after 1 hr by Kinomescan method relative to control
T3 sequence (whole entry): T2 sequence (Q16832 whole entry)

Homo sapiens [7] = species on record: Homo sapiens; assay: Selectivity index, ratio of IC50 for recombinant human GST-tagged DDR2 cytoplasmic domain (427 to 855 residues) expressed in baculovirus expression system to IC50 for recombinant human GST-tagged DDR1 catalytic domain (440 to 876 residues) expressed in baculovirus expression system using Fluorescein-poly GAT as substrate incubated for 1 hr in presence of ATP by LanthaScreen Eu kinase assay
How it was run: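 Ratio of DDR2 IC50 to DDR1 IC50. Both kinases were measured by LanthaScreen Eu kinase assay. Each IC50 is the mean of three independent experiments, with variation <20%.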

[8] = target: T2, Discoidin domain-containing receptor 2; assay: Binding affinity to wild type human partial length DDR2 (V555 to E855 residues) expressed in mammalian expression system after 1 hr by Kinomescan method; how it was run: as §1
[9] = target: Dual specificity protein kinase CLK4 (Homo sapiens, UniProt Q9HAZ1); assay: Inhibition of wild-type human partial length CLK4 (R135 to K481 residues) expressed in bacterial expression system assessed as enzyme residual activity at 200 nM after 1 hr by Kinomescan method relative to control
Chain of Dual specificity protein kinase CLK4 (Q9HAZ1 whole entry, looked up, the tested form may be a part): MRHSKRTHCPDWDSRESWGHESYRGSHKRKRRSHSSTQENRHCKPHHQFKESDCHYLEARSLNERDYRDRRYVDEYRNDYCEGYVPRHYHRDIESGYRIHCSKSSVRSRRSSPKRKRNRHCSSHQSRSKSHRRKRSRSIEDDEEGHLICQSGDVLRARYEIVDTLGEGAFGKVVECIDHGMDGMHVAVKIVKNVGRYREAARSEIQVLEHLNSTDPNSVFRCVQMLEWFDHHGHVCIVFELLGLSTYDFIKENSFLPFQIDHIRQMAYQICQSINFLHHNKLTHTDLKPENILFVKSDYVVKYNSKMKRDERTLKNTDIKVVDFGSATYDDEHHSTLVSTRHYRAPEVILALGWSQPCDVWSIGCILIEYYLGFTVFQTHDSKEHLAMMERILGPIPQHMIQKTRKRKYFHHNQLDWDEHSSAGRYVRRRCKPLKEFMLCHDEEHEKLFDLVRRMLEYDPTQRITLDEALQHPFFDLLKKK

Ratio IC50 (Homo sapiens [1]): 420 | Activity [2]: 0.9% | Kd [3]: 7.8 nM | Activity [4]: 0% | IC50 [5]: 1740 nM | Activity [6]: 15% | Ratio IC50 (Homo sapiens [7]): 73 | Kd [8]: 86 nM | Activity [9]: 1.8%
SMILES: CCc1ccc(C(=O)Nc2cc(F)cc(C(F)(F)F)c2)cc1-c1cc(C)cc(-c2cnc3cnccn23)c1
inhibition at 2.5 µM (NCI-H1299): 60%
